Screening data as filed in PubChem BioAssay.
D1 mod = D1 CRE-luciferase signal change, two-sided – cell-based, HEK293 D1, dopamine EC30, D1 allosteric modulator project, primary screen; dopamine EC30 potentiation; actives deviate in either direction; B-score at 10 µM; actives 5.9% (n = 58,000); D(1A) dopamine receptor (Homo sapiens), P21728;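 active means luminescence count or its row- and column-corrected plate score outside the 99.7% band of the plate's sample wells, on either side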
M1 antagonist = antagonists of rat M1 muscarinic receptor. Muscarinic acetylcholine receptor M1 (Rattus norvegicus), P08482. CHO-M1 cells, Fluo-4 calcium, ACh EC80 antagonist mode; active compounds read low. B-score at 10 µM. actives 3.4% (n = 64,000);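 active means calcium fluorescence response, raw or row-and-column corrected B-score, differing from the plate sample mean either way at a set confidence level, mostly lower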
M1 ag = M1 muscarinic receptor agonists, primary screen, CHO-M1 cells, Fluo-4 calcium, agonist mode | Fluo-4 calcium fluorescence; active compounds read high | Muscarinic acetylcholine receptor M1 | B-score at 10 µM | actives 3% (n = 64,000) | AID 626, 2007;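 active means fluorescence rise, raw or as B-score row- and column-corrected plate score, outside the 99.7% band of its plate's samples, either direction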
SF-1 act = activators of human SF-1, primary screen, cell-based, CHO-K1, Gal4-SF-1 LBD, luciferase luminescence; actives 1.9% (n = 65,000); activation, % at 10 µM; AID 522, 2006; Steroidogenic factor 1 (Homo sapiens), Q13285; CHO-K1 Gal4-SF-1 LBD luciferase reporter; % increase over DMSO SF-1-specific signal;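 active means activation above the mean activation of all tested compounds plus 3 SD, cut at about 50% in these data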
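Test system: transient Gal4-SF-1 LBD reporter, CHO-K1; Amount: 4,000 CHO-K1 cells per well; Doses: 10 µM only; Timing: compound exposure 20 h at 37 °C; Signal: luciferase light emission; Read-out basis: percent activation relative to DMSO median and mock-transfected background; Control set: DMSO negative control and −SF1 background wells; Replicates: one test per compound.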
RORa activator = activators of orphan receptor RORA, primary screen, cell-based, luminescence | Nuclear receptor ROR-alpha (Homo sapiens), P35398 | CHO-K1 Gal4-RORA LBD luciferase reporter; percent increase over mock-subtracted basal signal | activation, % at 10 µM | actives 1.5% (n = 65,000) | AID 560, 2006;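 active means activation above the mean of all tested compounds plus 3 SD, cut at about 49% in these data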;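 further: 0% = DMSO-treated RORA cells and 100% = added signal equal to DMSO minus mock-transfected cells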
Target sequence (P35398 whole entry, looked up, the tested form may be a part): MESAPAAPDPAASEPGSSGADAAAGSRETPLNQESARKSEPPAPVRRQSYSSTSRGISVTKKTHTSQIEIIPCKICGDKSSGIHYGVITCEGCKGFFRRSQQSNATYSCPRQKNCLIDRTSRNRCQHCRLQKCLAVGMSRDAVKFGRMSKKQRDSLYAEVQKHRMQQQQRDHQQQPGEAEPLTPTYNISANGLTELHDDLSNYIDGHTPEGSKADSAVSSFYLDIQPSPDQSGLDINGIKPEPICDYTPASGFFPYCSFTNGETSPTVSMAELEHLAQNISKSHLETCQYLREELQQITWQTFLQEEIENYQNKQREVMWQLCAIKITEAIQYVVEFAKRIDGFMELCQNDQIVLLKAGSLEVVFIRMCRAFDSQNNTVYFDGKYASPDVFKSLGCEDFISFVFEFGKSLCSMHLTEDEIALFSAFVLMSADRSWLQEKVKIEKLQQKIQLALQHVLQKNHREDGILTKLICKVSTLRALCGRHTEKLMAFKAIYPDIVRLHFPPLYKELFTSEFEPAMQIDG
HePTP inh = inhibitors of human HePTP phosphatase, primary screen, biochemical, absorbance, leukemia target | Tyrosine-protein phosphatase non-receptor type 7 (Homo sapiens), P35236 | recombinant HePTP phosphatase activity, OD absorbance | inhibition, % at 20 µM | AID 521, 2006 | actives 0.64% (n = 110,000); in the data active means inhibition above about 50%; inconclusive means no clear call, values can overlap the other calls;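 further: plate controls were vehicle for no effect and reference inhibitor for full effect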
M1 ag confirm = rat M1 muscarinic receptor agonists, confirmation, CHO-M1 cells, Fluo-4 calcium, duplicate retest | fluorescence change (max-min) at 10 µM | shares compounds with M1 ag | Fluo-4 calcium fluorescence, agonist mode; actives lie on both sides | actives 19% (n = 1,700);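 active means fluorescence change differs from the solvent-only DMSO control mean at a set confidence level in both duplicate runs; inconclusive means differs from solvent-only control mean in just one of two runs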;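 further: an EC20 dose of acetylcholine follows compound addition during the same imaging run; raw fluorescence intensity difference in instrument units with no normalization to controls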
M4 agonist ctr = agonist activity at rat M4 receptor, confirmation, counter-screen for M1 allosteric modulator project, cell-based, agonist mode. shares compounds with M1 ag. CHO M4/Gqi5 cells, Fluo-4 calcium fluorescence; actives lie on both sides. fluorescence change (max-min) at 10 µM. actives 9% (n = 1,700). AID 1741, 2009;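 active means fluorescence change differing from the plate's solvent-only control wells at 99.7% confidence in both duplicates, whether higher or lower; inconclusive means differs from solvent controls in only one of two duplicates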
* marks the source's active call; other numbers are inactive results. The list is not random: actives were taken first. Their share in the collection is about 8.2%.

How did COc1ccccc1OCCCCN1CCCC1 do in these assays?
HePTP inh: 2

Results for CN(C)c1ccc(N=Cc2nc(-c3ccccc3)oc2O)cc1 ?
D1 mod: -0.062; M1 antagonist: 0.074; M1 ag: 21*; SF-1 act: 18; RORa activator: 5; HePTP inh: 12; M1 ag confirm: 147*; M4 agonist ctr: 61

How did CCc1nc(C)cn1S(=O)(=O)c1cc(C)c(OC)cc1C do in these assays?
D1 mod: -1.5; M1 antagonist: 0.013; M1 ag: -3.7*; SF-1 act: -7; RORa activator: -10; HePTP inh: 1; M1 ag confirm: inconclusive; M4 agonist ctr: inconclusive

How did COc1ccc2ccccc2c1-c1nnc2ccc(C(F)(F)F)cn12 do in these assays?
HePTP inh: 3

What do the screens show for `CCOC(=O)c1c(C)oc2ccc(NS(=O)(=O)c3ccc4ccccc4c3)cc12`?
HePTP inh: 4

What do the screens show for `CSc1ccc(CN2CCN(S(=O)(=O)c3ccc(C)cc3)CC2)cc1`?
HePTP inh: -2

How did OCCn1c(-c2ccc3c(c2)OCO3)csc1=Nc1ccccc1 do in these assays?
D1 mod: -3.4*; M1 antagonist: -0.48; M1 ag: 0.032; SF-1 act: 51*; RORa activator: 46; HePTP inh: 12

What do the screens show for `COc1ccc(S(=O)(=O)N2CCN(CCO)CC2)cc1-c1nnc2c3ccccc3c(C)nn12`?
D1 mod: 1.3; M1 antagonist: 0.2; M1 ag: -0.03; SF-1 act: 8; RORa activator: 9; HePTP inh: 5

How did COC(=O)c1cccc(NC(=O)CSc2nnc(COc3ccc(C#N)cc3)n2-c2ccccc2)c1 do in these assays?
D1 mod: -0.043; M1 antagonist: -0.11; M1 ag: 3.6*; SF-1 act: -2; RORa activator: -8; HePTP inh: 10; M1 ag confirm: inconclusive; M4 agonist ctr: -49

How did O=C(CSc1nc2ccc(Cl)cc2[nH]1)NCc1ccco1 do in these assays?
D1 mod: 0.73; M1 antagonist: -0.37; M1 ag: 3.1*; SF-1 act: 3; RORa activator: 14; HePTP inh: 10; M1 ag confirm: -25*; M4 agonist ctr: -74*

How did COc1cccc(C2=CC(c3ccc(C)cc3)n3ncnc3N2)c1 (stereo not given) do in these assays?
D1 mod: 0.67; M1 antagonist: -1.1; M1 ag: 8*; SF-1 act: -7; RORa activator: 7; HePTP inh: -5; M1 ag confirm: 165*; M4 agonist ctr: inconclusive

What do the screens show for `COc1ccc(OC(C)C(=O)Nc2ccccc2C(N)=O)cc1` (stereo not given)?
HePTP inh: 6

How did C=CCn1c(SCC(=O)Nc2sccc2C(N)=O)nc2sc(C)c(C)c2c1=O do in these assays?
D1 mod: -0.53; M1 antagonist: 0.0091; M1 ag: 0.96; SF-1 act: 11; RORa activator: -3; HePTP inh: 4

Results for O=C(Nc1ccccc1)c1ccccc1OCC(O)CN1C(=O)c2ccccc2S1(=O)=O (stereo not given) ?
D1 mod: -1.7; M1 antagonist: -1.9; M1 ag: 6.1*; SF-1 act: 7; RORa activator: 1; HePTP inh: 0; M1 ag confirm: -20; M4 agonist ctr: inconclusive

How did Cc1cc2cc(CCNC(=O)c3ccc(S(=O)(=O)N4CCOCC4)cc3)c(=O)[nH]c2cc1C do in these assays?
D1 mod: -0.85; M1 antagonist: -1.9; M1 ag: 6.7*; SF-1 act: 10; RORa activator: 17; HePTP inh: 3; M1 ag confirm: inconclusive; M4 agonist ctr: -67

What do the screens show for `CCOC(=O)c1cc2c(=O)n3cccc(C)c3nc2n(Cc2ccco2)c1=NC(=O)c1cccnc1`?
D1 mod: 2.8; M1 antagonist: -0.9; M1 ag: 40*; SF-1 act: 3; RORa activator: -2; HePTP inh: 12; M1 ag confirm: 180*; M4 agonist ctr: 44

Results for COc1ccc(-c2cn3cc(C)ccc3n2)cc1OC ?
D1 mod: -6.5*; M1 antagonist: 0.33; M1 ag: 2.2*; SF-1 act: 20; RORa activator: -13; HePTP inh: 9; M1 ag confirm: inconclusive; M4 agonist ctr: inconclusive

Results for O=C1/C(=C\c2ccc(O)c([N+](=O)[O-])c2)SC(=S)N1c1ccccc1 ?
HePTP inh: 0

Results for Cc1ccc(C)c(N2CCN(C(=O)CN(C)S(=O)(=O)c3ccc4c(c3)CCC(=O)N4)CC2)c1 ?
M1 antagonist: 1.6; M1 ag: 2.3*; SF-1 act: -6; RORa activator: -2; HePTP inh: -5; M1 ag confirm: inconclusive; M4 agonist ctr: -48

What do the screens show for `CC1=CC(=C2C(=O)c3ccccc3C2=O)C=C(C)N1Cc1ccco1`?
D1 mod: -1.3; M1 antagonist: -0.78; M1 ag: -0.5; SF-1 act: 18; RORa activator: 20; HePTP inh: 9

How did Cc1cccc(N2CCN(C(=O)Nc3ccc(Cl)cc3)CC2)c1C do in these assays?
HePTP inh: 4

Results for Cc1ccc2nc(SCC(=O)Nc3c(C)n(C)n(-c4ccccc4)c3=O)[nH]c2c1 ?
D1 mod: 1.4; M1 antagonist: -0.041; M1 ag: 2.9*; SF-1 act: -10; RORa activator: 18; HePTP inh: 3; M1 ag confirm: -7.1; M4 agonist ctr: -32
